Holding throughout (format): functional
In one experiment the test system is SF-539. As to the kind of experiment: Cytotoxicity against human SF539 cells. The method, boiled down: (§1)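 Read-out is growth inhibition of human cancer cell lines. GI50 is taken as the compound concentration giving 50% growth inhibition.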
In the next experiment the test system is HOP-62. As to the kind of experiment: Cytotoxicity against human HOP62 cells. Put shortly: as §1
The next experiment relates to HCT-116. As to the kind of experiment: Cytotoxicity against human HCT116 cells. The method, boiled down: as §1
Another experiment relates to UACC-62. The experiment in a line: Cytotoxicity against human UACC62 cells. Put shortly:
as §1

In another experiment the test system is OVCAR-3. The experiment in a line: Cytotoxicity against human OVCAR-3 cells.
In a further experiment the test system is SN12C. As to the kind of experiment: Cytotoxicity against human SN12C cells. Put shortly:
as §1

A further experiment concerns DU-145. As to the kind of experiment: Cytotoxicity against human DU145 cells. The method, boiled down: as §1
Another experiment deals with MDA-MB-435. As to the kind of experiment: Cytotoxicity against human MDA-MB-435 cells.

SMILES strings stand for the structures.

Broadly, the GI50 is the concentration that inhibits growth by half. A high value points to less potent growth inhibition. Consider `[N-]=[N+]=NCCCn1c2c(c3ccc([N+](=O)[O-])cc3c1=O)C(=O)c1ccccc1-2`, for which the GI50 in the experiment with SF-539 stood at 79400 nM.

As for `O=C1c2ccccc2-c2c1c1ccccc1c(=O)n2CCCn1ccnc1`, the GI50 in the experiment on HOP-62 is 2690 nM; with HCT-116, 1410 nM; in the experiment with UACC-62 it was 790 nM; with OVCAR-3, 1660 nM; with SN12C, 1660 nM; in the experiment on DU-145, 1410 nM.

As to `NCCCn1c2c(c3ccccc3c1=O)C(=O)c1ccccc1-2`, the GI50 was determined as 180 nM with HCT-116; 250 nM in the experiment on SF-539; 260 nM in the experiment on UACC-62; 1380 nM with OVCAR-3; 160 nM in the experiment on SN12C; 220 nM in the experiment with DU-145. Moreover, the GI50 with MDA-MB-435 came out at 780 nM.

Regarding `O=C1c2ccccc2-c2c1c1ccccc1c(=O)n2CCCN1CCOCC1`, the GI50 came out at 3720 nM in the experiment on HOP-62; 3470 nM in the experiment on SF-539; 5370 nM in the experiment with UACC-62; 16600 nM with OVCAR-3; 21400 nM in the experiment with SN12C; 7240 nM with DU-145. The GI50 with MDA-MB-435 was above 100000 nM.

Regarding `O=C1c2ccccc2-c2c1c1ccc([N+](=O)[O-])cc1c(=O)n2CCCN1CCOCC1`, the GI50 in the experiment with HOP-62 is 21 nM; in the experiment on HCT-116, 38 nM; in the experiment with SF-539 it was 95 nM; in the experiment on UACC-62 it was 380 nM; in the experiment on SN12C it was 309 nM; in the experiment with DU-145 it was 85 nM. For the same molecule, in the experiment with MDA-MB-435, the GI50 is 1230 nM.

`COc1ccc2c(c1)C(=O)c1c-2n(CCCN2CCOCC2)c(=O)c2ccccc12`: the GI50 was determined as 1410 nM in the experiment with HOP-62; 1260 nM in the experiment on HCT-116; 1950 nM in the experiment on SF-539; 1580 nM with UACC-62; 2690 nM with OVCAR-3; 4070 nM with SN12C. The GI50 in the experiment with DU-145 turned out to be 2290 nM; with MDA-MB-435, 4680 nM.

As to `COc1ccc2c(c1)C(=O)c1c-2n(CCCNCCO)c(=O)c2cc([N+](=O)[O-])ccc12`, the GI50 with HOP-62 is below 10 nM; in the experiment with SF-539 it was below 10 nM; with UACC-62 it was below 10 nM; in the experiment with OVCAR-3 it was below 10 nM; with SN12C, 12 nM; in the experiment on DU-145, below 10 nM. Also, the GI50 with MDA-MB-435 is below 10 nM.

Turning to `COc1ccc2c(c1)C(=O)c1c-2n(CCCNCCO)c(=O)c2ccccc12`, the GI50 came to 26 nM in the experiment on HOP-62; 44 nM in the experiment with HCT-116; 112 nM in the experiment on SF-539; 550 nM in the experiment with UACC-62; 417 nM in the experiment on OVCAR-3; 158 nM in the experiment with SN12C. The GI50 in the experiment on DU-145 was 55 nM; in the experiment with MDA-MB-435 it was 389 nM.

Take `COc1ccc2c(c1)C(=O)c1c-2n(CCCN(C)C)c(=O)c2cc([N+](=O)[O-])ccc12`: the GI50 in the experiment with HOP-62 is below 10 nM; in the experiment with HCT-116 it was below 10 nM; in the experiment with SF-539 it was below 10 nM; in the experiment with UACC-62, below 10 nM; in the experiment on OVCAR-3, 28 nM; in the experiment on SN12C it was below 10 nM. The GI50 with DU-145 and with MDA-MB-435 was below 10 nM throughout.

On to `COc1ccc2c(c1)C(=O)c1c-2n(CCCI)c(=O)c2cc([N+](=O)[O-])ccc12`, for which the GI50 with HCT-116 was 46 nM; in the experiment with SF-539 it was 58 nM; with UACC-62, 148 nM; in the experiment with OVCAR-3, 3020 nM; in the experiment with SN12C it was 309 nM; with DU-145, 34 nM. Also, in the experiment with MDA-MB-435, the GI50 was 1480 nM.

Turning to `NCCCn1c2c(c3ccc([N+](=O)[O-])cc3c1=O)C(=O)c1ccccc1-2`, the GI50 with SF-539 came to 302 nM.

Regarding `COc1ccc2c(c1)C(=O)c1c-2n(CCCN=[N+]=[N-])c(=O)c2ccccc12`, the GI50 with HOP-62 is 33900 nM; in the experiment on HCT-116, 26900 nM; in the experiment on SF-539, 44700 nM; with UACC-62, 75900 nM; in the experiment on OVCAR-3, 52500 nM; with SN12C it was above 100000 nM. Also, the concentration for 50% growth inhibition (GI50) in the experiment with DU-145 worked out at 61700 nM; in the experiment with MDA-MB-435, 64600 nM.

As for `COc1ccc2c(c1)C(=O)c1c-2n(CCCN)c(=O)c2ccccc12`, the GI50 in the experiment with HOP-62 is below 10 nM; in the experiment with HCT-116 it was below 10 nM; with SF-539 it was 38 nM; in the experiment on OVCAR-3 it was 28 nM; in the experiment on SN12C it was below 10 nM; with DU-145, 14 nM. Halving of growth in the experiment on MDA-MB-435 (GI50) required 59 nM.

As for `COc1ccc2c(c1)C(=O)c1c-2n(CCCN(C)C)c(=O)c2ccccc12`, the GI50 was found to be 78 nM with HOP-62; 102 nM in the experiment with HCT-116; 240 nM with SF-539; 1000 nM in the experiment on UACC-62; 427 nM in the experiment on OVCAR-3; 245 nM in the experiment on SN12C. Further, the GI50 in the experiment with DU-145 turned out to be 257 nM; in the experiment with MDA-MB-435 it was 617 nM.

Take `COc1ccc2c(c1)C(=O)c1c-2n(CCCn2ccnc2)c(=O)c2ccccc12`: the GI50 with HOP-62 stood at 56 nM; in the experiment on HCT-116 it was 110 nM; in the experiment with SF-539 it was 178 nM; in the experiment with UACC-62 it was 71 nM; in the experiment on OVCAR-3, 1660 nM; in the experiment with SN12C it was 676 nM. Also, the GI50 in the experiment with DU-145 stood at 204 nM; with MDA-MB-435, 646 nM.

For the molecule `[N-]=[N+]=NCCCn1c2c(c3ccccc3c1=O)C(=O)c1ccccc1-2`, in the experiment on DU-145, it took 29500 nM to inhibit growth by half (GI50).

In the case of `O=C1c2ccccc2-c2c1c1ccc([N+](=O)[O-])cc1c(=O)n2CCCBr`, the GI50 was 3470 nM in the experiment on HCT-116 and above 100000 nM with SF-539.

As for `COc1ccc2c(c1)C(=O)c1c-2n(CCCN2CCOCC2)c(=O)c2cc([N+](=O)[O-])ccc12`, the GI50 in the experiment with HOP-62, in the experiment on HCT-116, in the experiment on UACC-62, in the experiment on OVCAR-3, in the experiment with SN12C and in the experiment with MDA-MB-435 was below 10 nM throughout.

As to `O=C1c2ccccc2-c2c1c1ccc([N+](=O)[O-])cc1c(=O)n2CCCNCCO`, the GI50 was 31 nM in the experiment on HOP-62; 27 nM in the experiment with HCT-116; above 100000 nM in the experiment with SF-539; 200 nM in the experiment on UACC-62; 1350 nM in the experiment on OVCAR-3; 229 nM in the experiment with SN12C. For the same molecule, the values for the GI50 with DU-145 and with MDA-MB-435 were above 100000 nM and 1070 nM, respectively.

On to `COc1ccc2c(c1)C(=O)c1c-2n(CCCn2ccnc2)c(=O)c2cc([N+](=O)[O-])ccc12`, for which the GI50 was below 10 nM in the experiment on HOP-62; below 10 nM with HCT-116; below 10 nM in the experiment with SF-539; below 10 nM in the experiment with UACC-62; 20 nM in the experiment on OVCAR-3; below 10 nM with SN12C. Moreover, the GI50 in the experiment with DU-145 and in the experiment with MDA-MB-435 was below 10 nM in each case.

In the case of `O=C1c2ccccc2-c2c1c1ccccc1c(=O)n2CCCNCCO`, the GI50 with HOP-62 came to 195 nM; in the experiment on SF-539, 550 nM; in the experiment with UACC-62, 178 nM; with OVCAR-3, 550 nM; in the experiment with SN12C, 269 nM; in the experiment with DU-145, 174 nM. In the experiment with MDA-MB-435, this molecule displayed a GI50 of 490 nM.

Molecule `COc1ccc2c(c1)C(=O)c1c-2n(CCCN)c(=O)c2cc([N+](=O)[O-])ccc12` yielded a GI50 in the experiment with HCT-116 below 10 nM.

Turning to `COc1cc2c3c(n(C)c(=O)c2cc1OC)-c1cc2c(cc1C3=O)OCO2`, the GI50 was determined as 1300 nM with HOP-62; 35000 nM with HCT-116; 4200 nM with UACC-62; 68000 nM in the experiment on SN12C; 37000 nM with DU-145; 96000 nM in the experiment with MDA-MB-435.

Source of the values: ChEMBL document CHEMBL1148768, “Nitrated indenoisoquinolines as topoisomerase I inhibitors: a systematic study and optimization” (2007).
